Results published in ChEMBL document CHEMBL1137725, “11C-labelled PIB analogues as potential tracer agents for in vivo imaging of amyloid beta in Alzheimer's disease” (Eur J Med Chem, 2009).
The source made the active and inactive calls. The rule behind the calls is not given here.

Key:
[1] = biological target: T1, Amyloid-beta precursor protein (Homo sapiens, UniProt P05067); assay: Binding affinity to beta-amyloid plaques in cortex of patient with Alzheimer's disease at 1 uM by fluorescence microscopy
T1 sequence (P05067 whole entry): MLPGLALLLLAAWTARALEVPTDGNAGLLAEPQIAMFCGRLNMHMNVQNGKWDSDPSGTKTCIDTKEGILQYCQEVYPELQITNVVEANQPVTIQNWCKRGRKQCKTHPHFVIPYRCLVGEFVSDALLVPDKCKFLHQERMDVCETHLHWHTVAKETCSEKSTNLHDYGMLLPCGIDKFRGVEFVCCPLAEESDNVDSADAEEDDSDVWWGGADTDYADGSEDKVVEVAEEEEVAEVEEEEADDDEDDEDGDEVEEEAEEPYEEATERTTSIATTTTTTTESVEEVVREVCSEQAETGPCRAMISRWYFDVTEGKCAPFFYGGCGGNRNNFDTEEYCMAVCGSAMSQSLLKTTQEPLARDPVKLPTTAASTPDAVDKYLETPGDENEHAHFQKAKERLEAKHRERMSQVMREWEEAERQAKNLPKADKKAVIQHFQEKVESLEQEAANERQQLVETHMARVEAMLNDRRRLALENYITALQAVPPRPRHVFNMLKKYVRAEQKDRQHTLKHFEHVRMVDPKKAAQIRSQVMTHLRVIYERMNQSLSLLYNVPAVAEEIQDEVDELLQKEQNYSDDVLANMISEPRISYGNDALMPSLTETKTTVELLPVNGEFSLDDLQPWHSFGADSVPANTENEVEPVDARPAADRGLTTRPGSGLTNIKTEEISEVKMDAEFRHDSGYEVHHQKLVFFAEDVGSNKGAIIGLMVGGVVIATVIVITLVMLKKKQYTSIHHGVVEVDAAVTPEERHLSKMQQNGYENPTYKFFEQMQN
Summary of the method: (§1)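 Paraffin 8 µm sagittal sections of transgenic APP (London mutation) mouse brain or post-mortem human AD brain; xylol and graded-ethanol deparaffinization, then 1 h incubation with cold compound; tap-water rinse, Mowiol-DABCO mounting. Fluorescence microscopy with UV filter set (excitation 355–425 nm, emission 470 nm longpass). Neighbouring sections immunostained with pan Aβ or AβN25 antibody to check co-localization.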

[2] = biological target: T1, Amyloid-beta precursor protein; assay: Binding affinity to fibrillar beta-amyloid plaques in cortex of patient with Alzheimer's disease at 1 uM by fluorescence microscopy; summary of the method: as §1
[3] = biological target: T1, Amyloid-beta precursor protein; assay: Displacement of [125I]IMPY from beta-amyloid plaques in brain homogenate of patient with Alzheimer's disease by gamma counting; assay type: tissue-based
Summary of the method: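 Gray-matter homogenates of post-mortem AD cortex in PBS pH 7.4, about 100 mg wet tissue/ml. Incubated 2 h at 37 °C, then GF/B vacuum filtration, two PBS washes, gamma counting. Ki from non-linear regression using Ki = IC50/(1+L/Kd).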

[4] = biological target: T1, Amyloid-beta precursor protein; assay: Binding affinity to vascular beta-amyloid plaques in vibratome section of transgenic mouse cortex overexpressing human APP at 1 uM by fluorescence microscopy
Summary of the method: (§2)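 Vibratome sections of transgenic APP (London mutation) mouse brain cortex incubated with cold compound. Fluorescence microscopy with UV filter set (excitation 355–425 nm, emission 470 nm longpass). For co-localization, one section was incubated first with AβN25 antibody and then with compound.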

[5] = biological target: T1, Amyloid-beta precursor protein; assay: Binding affinity to vascular beta-amyloid plaques in vibratome section of transgenic mouse overexpressing human APP at 0.1 uM by fluorescence microscopy; details: 1 uM, in the assay text read “at 1 uM” for “at 0.1 uM”; summary of the method: as §2
[6] = biological target: T1, Amyloid-beta precursor protein; assay: Binding affinity to beta-amyloid plaques in subiculum of transgenic mouse overexpressing human APP at 1 uM by fluorescence microscopy; assay type: tissue-based; summary of the method: as §1
[7] = Biodistribution in NMRI mouse cerebrum at 37 MBq/mL, iv after 60 mins postinjection assessed per gram of tissue by gamma counting; assay type: ADME, organism-based; details: in vivo, 1 h
Summary of the method: (§3)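 Normal mice given the 11C tracer i.v.; killed by decapitation at 2 or 60 min p.i. (n = 4 per time point). Blood collected in tared tube and weighed; organs dissected and weighed, then gamma-counted. Counts background-corrected and expressed as %ID per organ or %ID/g tissue.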

Intestine [8] = assay: Biodistribution in NMRI mouse intestine at 37 MBq/mL, iv after 60 mins postinjection by gamma counting; assay type: ADME, organism-based; details: in vivo, 1 h; summary of the method: as §3
Blood [9] = assay: Biodistribution in NMRI mouse blood at 37 MBq/mL, iv after 60 mins postinjection by gamma counting; assay type: ADME, organism-based; details: in vivo, 1 h; summary of the method: as §3
[10] = Biodistribution in NMRI mouse hepatobiliary system at 37 MBq/mL, iv after 60 mins postinjection by gamma counting; assay type: ADME, organism-based; details: in vivo, 1 h; summary of the method: as §3
Kidney [11] = assay: Biodistribution in NMRI mouse kidney at 37 MBq/mL, iv after 60 mins postinjection by gamma counting; assay type: ADME, organism-based; details: in vivo, 1 h; summary of the method: as §3
Kidney [12] = assay: Biodistribution in NMRI mouse kidney at 37 MBq/mL, iv after 2 mins postinjection assessed per gram of tissue by gamma counting; assay type: ADME, organism-based; details: in vivo; summary of the method: as §3
Liver [13] = assay: Biodistribution in NMRI mouse liver at 37 MBq/mL, iv after 2 mins postinjection by gamma counting; assay type: ADME, organism-based; details: in vivo; summary of the method: as §3
Cerebellum [14] = assay: Biodistribution in NMRI mouse cerebellum at 37 MBq/mL, iv after 2 mins postinjection by gamma counting; assay type: ADME, organism-based; details: in vivo; summary of the method: as §3
Liver [15] = assay: Biodistribution in NMRI mouse liver at 37 MBq/mL, iv after 60 mins postinjection by gamma counting; assay type: ADME, organism-based; details: in vivo, 1 h; summary of the method: as §3
[16] = Biodistribution in NMRI mouse cerebrum at 37 MBq/mL, iv after 2 mins postinjection assessed per gram of tissue by gamma counting; assay type: ADME, organism-based; details: in vivo; summary of the method: as §3
Liver [17] = assay: Biodistribution in NMRI mouse liver at 37 MBq/mL, iv after 60 mins postinjection assessed per gram of tissue by gamma counting; assay type: ADME, organism-based; details: in vivo, 1 h; summary of the method: as §3
[18] = Biodistribution in NMRI mouse cerebrum at 37 MBq/mL, iv after 60 mins postinjection by gamma counting; assay type: ADME, organism-based; details: in vivo, 1 h; summary of the method: as §3
[19] = Biodistribution in NMRI mouse urine at 37 MBq/mL, iv after 60 mins postinjection by gamma counting; assay type: ADME, organism-based; details: in vivo, 1 h; summary of the method: as §3
Blood [20] = assay: Blood clearance in NMRI mouse assessed ratio of %ID in blood after 2 mins to %ID in blood after 60 mins at 37 MBq/mL, iv; assay type: ADME, tissue-based
Summary of the method: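 Normal mice given i.v. 11C tracer; blood collected at 2 and 60 min p.i. (n = 4 per time point), weighed and gamma-counted. Clearance expressed as the ratio of %ID/g blood at 2 min to %ID/g blood at 60 min.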

[21] = Biodistribution in NMRI mouse urine at 37 MBq/mL, iv after 2 mins postinjection by gamma counting; assay type: ADME, organism-based; details: in vivo; summary of the method: as §3
Intestine [22] = assay: Biodistribution in NMRI mouse intestine at 37 MBq/mL, iv after 2 mins postinjection by gamma counting; assay type: ADME, organism-based; details: in vivo; summary of the method: as §3
Kidney [23] = assay: Biodistribution in NMRI mouse kidney at 37 MBq/mL, iv after 60 mins postinjection assessed per gram of tissue by gamma counting; assay type: ADME, organism-based; details: in vivo, 1 h; summary of the method: as §3
Blood [24] = assay: Biodistribution in NMRI mouse blood at 37 MBq/mL, iv after 2 mins postinjection assessed per gram of tissue by gamma counting; assay type: ADME, organism-based; details: in vivo; summary of the method: as §3
Cerebellum [25] = assay: Biodistribution in NMRI mouse cerebellum at 37 MBq/mL, iv after 60 mins postinjection assessed per gram of tissue by gamma counting; assay type: ADME, organism-based; details: in vivo, 1 h; summary of the method: as §3
Blood [26] = assay: Biodistribution in NMRI mouse blood at 37 MBq/mL, iv after 60 mins postinjection assessed per gram of tissue by gamma counting; assay type: ADME, organism-based; details: in vivo, 1 h; summary of the method: as §3
Blood [27] = assay: Biodistribution in NMRI mouse blood at 37 MBq/mL, iv after 2 mins postinjection by gamma counting; assay type: ADME, organism-based; details: in vivo; summary of the method: as §3
[28] = Partition coefficient, log P in Octanol and 0.025 M phosphate buffer at pH7.4 by gamma counter; assay type: physicochemical; details: octanol/0.025 M phosphate buffer, pH 7.4
Summary of the method: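 HPLC-purified 11C tracer added to 1-octanol and 2 ml 0.025 M phosphate buffer pH 7.4. Vortexed 3 min at room temperature, centrifuged 2700 g for 10 min. Aliquots of each phase weighed and gamma-counted; P = (cpm/ml octanol)/(cpm/ml buffer). Triplicate.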

[29] = Biodistribution in NMRI mouse cerebrum at 37 MBq/mL, iv after 2 mins postinjection by gamma counting; assay type: ADME, organism-based; details: in vivo; summary of the method: as §3
Cerebellum [30] = assay: Biodistribution in NMRI mouse cerebellum at 37 MBq/mL, iv after 60 mins postinjection by gamma counting; assay type: ADME, organism-based; details: in vivo, 1 h; summary of the method: as §3
Cerebellum [31] = assay: Biodistribution in NMRI mouse cerebellum at 37 MBq/mL, iv after 2 mins postinjection assessed per gram of tissue by gamma counting; assay type: ADME, organism-based; details: in vivo; summary of the method: as §3
Kidney [32] = assay: Biodistribution in NMRI mouse kidney at 37 MBq/mL, iv after 2 mins postinjection by gamma counting; assay type: ADME, organism-based; details: in vivo; summary of the method: as §3
Liver [33] = assay: Biodistribution in NMRI mouse liver at 37 MBq/mL, iv after 2 mins postinjection assessed per gram of tissue by gamma counting; assay type: ADME, organism-based; details: in vivo; summary of the method: as §3
[34] = biological target: T1, Amyloid-beta precursor protein; assay: Binding affinity to core beta-amyloid plaques in vibratome section of transgenic mouse overexpressing human APP at 1 uM by fluorescence microscopy; summary of the method: as §2

SMILES | Drug uptake [7] | Drug uptake (Intestine [8]) | Drug uptake (Blood [9]) | Drug uptake (Kidney [11]) | Drug uptake (Kidney [12]) | Drug uptake (Liver [13]) | Drug uptake (Cerebellum [14]) | Drug uptake (Liver [15]) | Drug uptake [16] | Drug uptake (Liver [17]) | Drug uptake [18] | Drug uptake [19] | Drug uptake [21] | Drug uptake (Intestine [22]) | Drug uptake (Kidney [23]) | Drug uptake (Blood [24]) | Drug uptake (Cerebellum [25]) | Drug uptake (Blood [26]) | Drug uptake (Blood [27]) | Drug uptake [29] | further results
CNc1ccc(-c2nc3cccc(O)c3s2)cc1 |  |  |  |  |  |  |  |  |  |  |  |  |  |  |  |  |  |  |  |  | Activity [1]: Active; Activity [2]: Active; Ki [3]: 11.2 nM; Activity [4]: Active; Activity [5]: Active; Activity [6]: Active
CNc1ccc(-c2nc3cc(O)ccc3s2)cc1 |  |  |  |  |  |  |  |  |  |  |  |  |  |  |  |  |  |  |  |  | Activity [1]: Active; Activity [2]: Active; Ki [3]: 11.5 nM; Activity [4]: Active; Activity [5]: Active; Activity [6]: Active; Activity [34]: Active
[11CH3]Nc1ccc(-c2nc3cc(O)ccc3s2)cc1 | 0.09 % ID/g | 73.7 %ID | 0.5 %ID | 0.7 %ID | 14.2 % ID/g | 25.8 %ID | 0.57 %ID | 4.2 %ID | 4.3 % ID/g | 2.2 % ID/g | 0.03 %ID | 14.6 %ID | 0.35 %ID | 12.9 %ID | 1.2 % ID/g | 2.5 % ID/g | 0.08 % ID/g | 0.21 % ID/g | 6 %ID | 1.3 %ID | Drug uptake [10]: 78 %ID; logD [28]: 2.48; Drug uptake (Cerebellum [30]): 0.01 %ID; Drug uptake (Cerebellum [31]): 4.4 % ID/g; Drug uptake (Kidney [32]): 8.1 %ID; Drug uptake (Liver [33]): 12.1 % ID/g
CNc1ccc(-c2nc3ccc(O)cc3s2)cc1 [PITTSBURGH COMPOUND B UNLABELLED] | 0.6 % ID/g | 42.5 %ID | 2.7 %ID | 4.8 %ID | 19.9 % ID/g | 15.6 %ID | 0.2 %ID | 9.8 %ID | 3.6 % ID/g | 5 % ID/g | 0.2 %ID | 24.4 %ID | 0.2 %ID | 12 %ID | 9.1 % ID/g | 3.1 % ID/g | 0.3 % ID/g | 1.1 % ID/g | 7.9 %ID | 1.1 %ID | Drug uptake (Cerebellum [30]): 0 %ID; Drug uptake (Cerebellum [31]): 1.6 % ID/g; Drug uptake (Kidney [32]): 10.3 %ID; Drug uptake (Liver [33]): 7.9 % ID/g
CNc1ccc(-c2nc3c(O)cccc3s2)cc1 |  |  |  |  |  |  |  |  |  |  |  |  |  |  |  |  |  |  |  |  | Activity [1]: Active; Activity [2]: Active; Ki [3]: 18.8 nM; Activity [6]: Active

The next lines start with results.

Drug uptake [7] | Drug uptake (Intestine [8]) | Drug uptake (Blood [9]) | Drug uptake (Kidney [11]) | Drug uptake (Kidney [12]) | Drug uptake (Liver [13]) | Drug uptake (Cerebellum [14]) | Drug uptake (Liver [15]) | Drug uptake [16] | Drug uptake (Liver [17]) | Drug uptake [18] | Drug uptake [19] | Drug uptake [21] | Drug uptake (Intestine [22]) | Drug uptake (Kidney [23]) | Drug uptake (Blood [24]) | Drug uptake (Cerebellum [25]) | Drug uptake (Blood [26]) | Drug uptake (Blood [27]) | Drug uptake [29] | SMILES | further results
0.3 % ID/g | 52.3 %ID | 2.3 %ID | 0.6 %ID | 19.4 % ID/g | 21.2 %ID | 0.2 %ID | 6.4 %ID | 3.8 % ID/g | 3.7 % ID/g | 0.1 %ID | 22.7 %ID | 0.2 %ID | 12 %ID | 1.2 % ID/g | 6.5 % ID/g | 0.6 % ID/g | 1 % ID/g | 13.8 %ID | 1.2 %ID | [11CH3]Nc1ccc(-c2nc3c(O)cccc3s2)cc1 | Drug uptake [10]: 59 %ID; Ratio (Blood [20]): 6; logD [28]: 3.18; Drug uptake (Cerebellum [30]): 0 %ID; Drug uptake (Cerebellum [31]): 2.7 % ID/g; Drug uptake (Kidney [32]): 10.6 %ID; Drug uptake (Liver [33]): 11.1 % ID/g
0.16 % ID/g | 54.7 %ID | 1.2 %ID | 2.5 %ID | 16.9 % ID/g | 27.8 %ID | 0.22 %ID | 7.1 %ID | 2.6 % ID/g | 4 % ID/g | 0.05 %ID | 24.8 %ID | 0.58 %ID | 9.4 %ID | 4.8 % ID/g | 4.6 % ID/g | 0.1 % ID/g | 0.57 % ID/g | 9.8 %ID | 0.83 %ID | [11CH3]Nc1ccc(-c2nc3cccc(O)c3s2)cc1 | Ratio (Blood [20]): 12; logD [28]: 2.45; Drug uptake (Cerebellum [30]): 0.01 %ID; Drug uptake (Cerebellum [31]): 2.8 % ID/g; Drug uptake (Kidney [32]): 9 %ID; Drug uptake (Liver [33]): 14.5 % ID/g
